Measured values taken from ChEMBL document CHEMBL3046748, “Antifeedant effects of the limonoids from Entandrophragma candolei (Meliaceae) on the gram pod borer, Helicoverpa armigera (Lepidoptera: Noctuidae)” (J Agric Food Chem, 2003).
Converted amounts (≈) assume the structure as drawn. The source made the active and inactive calls. The rule behind the calls is not given here.

How the values were obtained:
[1] = test system: Helicoverpa armigera; experiment: Antifeedant activity against third-instar larva of Helicoverpa armigera assessed as decrease in food consumption at 2 to 10 ug/larva applied topically measured after 7 days relative to control; type: functional, organism-based
Method in brief: (§1)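 Larvae were dosed topically at 2-10 µg/larva in 0.5 µL acetone on the dorsal terga, with acetone-only controls. They were then fed untreated artificial diet, and diet consumption and weight gain were compared with controls over 7 d.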

[2] = test system: Helicoverpa armigera; experiment: Antifeedant activity against Helicoverpa armigera fed on compound-treated artificial diet assessed as growth inhibition at 50 to 100 ppm after 3 days relative to control; type: functional
[3] = test system: Helicoverpa armigera; experiment: Antifeedant activity against Helicoverpa armigera fed on compound-treated artificial diet assessed as inhibition of consumption at 100 ppm after 3 days relative to control; type: functional; conditions: 72 h
[4] = test system: Helicoverpa armigera; experiment: Antifeedant activity against fourth-instar larva of Helicoverpa armigera assessed as efficiency of conversion of ingested food at 10 ppm applied topically measured after 3 days (reference value: 20.3 +/- 2.7%); type: functional, Instar larval stage
[5] = test system: Helicoverpa armigera; experiment: Antifeedant activity against fourth-instar larva of Helicoverpa armigera assessed as efficiency of conversion of ingested food at 5 ppm applied topically measured after 3 days (reference value: 20.3 +/- 2.7%); type: functional, Instar larval stage
[6] = test system: Helicoverpa armigera; experiment: Antifeedant activity against fourth-instar larva of Helicoverpa armigera assessed as relative consumption rate ratio per unit weight per day at 10 ppm applied topically measured after 3 days (reference value: 3.85 +/- 0.9); type: functional
[7] = test system: Helicoverpa armigera; experiment: Antifeedant activity against fourth-instar larva of Helicoverpa armigera assessed as relative consumption rate ratio per unit weight per day at 5 ppm applied topically measured after 3 days (reference value: 3.85 +/- 0.9); type: functional
[8] = test system: Helicoverpa armigera; experiment: Antifeedant activity against fourth-instar larva of Helicoverpa armigera assessed as relative growth rate ratio per unit weight per day at 10 ppm applied topically measured after 3 days (reference value: 0.8 +/- 0.03); type: functional
[9] = test system: Helicoverpa armigera; experiment: Antifeedant activity against fourth-instar larva of Helicoverpa armigera assessed as relative growth rate ratio per unit weight per day at 5 ppm applied topically measured after 3 days (reference value: 0.8 +/- 0.03); type: functional
[10] = test system: Helicoverpa armigera; experiment: Antifeedant activity against fourth-instar larva of Helicoverpa armigera fed on compound treated artificial diet assessed as efficiency of conversion of ingested food at 100 ppm after 3 days (reference value: 20.3 +/- 2.7%); type: functional, Instar larval stage
[11] = test system: Helicoverpa armigera; experiment: Antifeedant activity against fourth-instar larva of Helicoverpa armigera fed on compound treated artificial diet assessed as efficiency of conversion of ingested food at 50 ppm after 3 days (reference value: 20.3 +/- 2.7%); type: functional, Instar larval stage
[12] = test system: Helicoverpa armigera; experiment: Antifeedant activity against fourth-instar larva of Helicoverpa armigera fed on compound treated artificial diet assessed as relative consumption rate ratio per unit weight per day at 100 ppm after 3 days (reference value: 3.85 +/- 0.9); type: functional
[13] = test system: Helicoverpa armigera; experiment: Antifeedant activity against fourth-instar larva of Helicoverpa armigera fed on compound treated artificial diet assessed as relative consumption rate ratio per unit weight per day at 50 ppm after 3 days (reference value: 3.85 +/- 0.9); type: functional
[14] = test system: Helicoverpa armigera; experiment: Antifeedant activity against fourth-instar larva of Helicoverpa armigera fed on compound treated artificial diet assessed as relative growth rate ratio per unit weight per day at 100 ppm after 3 days (reference value: 0.8 +/- 0.03); type: functional
[15] = test system: Helicoverpa armigera; experiment: Antifeedant activity against fourth-instar larva of Helicoverpa armigera fed on compound treated artificial diet assessed as relative growth rate ratio per unit weight per day at 50 ppm after 3 days (reference value: 0.8 +/- 0.03); type: functional
[16] = test system: Helicoverpa armigera; experiment: Antifeedant activity against third-instar larva of Helicoverpa armigera assessed as growth inhibition after 7 days by dietary assay; type: functional, organism-based
[17] = test system: Helicoverpa armigera; experiment: Antifeedant activity against pre-starved third-instar larva of Helicoverpa armigera after 6 hr by choice feeding assay; type: functional
Method in brief: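 H. armigera from lab culture on artificial diet, 27±1 °C, 16:8 LD. Single 2–10-h-old third instar, starved 4 h, in 9-cm Petri dish. Two preweighed diet cubes with compound (25–100 ppm) alternated with two control cubes. Consumption per cube measured after 6 h. 10 replicates per concentration. Deterrence index = (C − T)/(C + T) × 100.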

[18] = test system: Helicoverpa armigera; experiment: Antifeedant activity against pre-starved third-instar larva of Helicoverpa armigera assessed as decrease in feeding after 6 hr by choice feeding assay relative to control; type: functional, organism-based
Method in brief: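 Diet choice test in 9-cm Petri dishes: two preweighed cubes of diet with compound (25-100 ppm) alternated with two control cubes. A single 2- to 10-h-old third instar, pre-starved 4 h, was placed centrally. Consumption of each cube was weighed after 6 h, with 10 replicates per concentration. Deterrence index = (C − T)/(C + T) × 100.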

[19] = test system: Helicoverpa armigera; experiment: Antifeedant activity against third-instar larva of Helicoverpa armigera assessed as decrease in weight gain at 2 to 10 ug/larva applied topically measured after 7 days relative to control; type: functional, organism-based; method in brief: as §1
[20] = test system: Helicoverpa armigera; experiment: Antifeedant activity against neonate larva of Helicoverpa armigera assessed as growth inhibition after 7 days by dietary assay; type: functional, organism-based; conditions: for EC95: Helicoverpa armigera, feed or water, 168 h
Method in brief: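 Two 24-h-old neonates were placed per cup on 1 g fresh-weight treated artificial diet. Cups were held in a tray lined with moist filter paper at 27±2 °C under 16:8 LD. Growth was taken from larval weight after 7 d as % of control, with mortality recorded. Forty larvae were used per concentration. EC50 was obtained by regression analysis.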

[21] = test system: Helicoverpa armigera; experiment: Antifeedant activity against neonate larva of Helicoverpa armigera assessed as decrease in consumption of diet after 7 days by dietary assay; type: functional

Compound	Activity [1]	growth inhibition (GI) [2]	inhibition at 100 ppm [3]	Activity [4]	Activity [5]	Ratio [6]	Ratio [7]	Ratio [8]	Ratio [9]	Activity [10]	Activity [11]	Ratio [12]	Ratio [13]	Ratio [14]	Ratio [15]	EC50 [16]	Activity [18]	Activity [19]	EC50 [20]	EC95 [20]	other results
C=C1[C@@H]([C@@]2(C)[C@@H](OC(C)=O)CC(=O)O[C@](C)(COC(C)=O)[C@@H]2CC(=O)OC)[C@@H](OC=O)[C@H](OC(=O)[C@H](OC(C)=O)[C@H](C)CC)[C@]2(C)[C@@H](c3ccoc3)C[C@H]3O[C@]132	inactive	60%	72.8%	21.3%	22.1%	3.78	3.74	0.8	0.85	19%	20.1%	1.08	1.74	0.2	0.35	45.7 ppm	Active	inactive	2.6 ppm	30.8 µg/mL (≈ 39 µM)	DI50 [17]: 48.3 ppm; Activity [21]: Dose-dependent effect; Activity ([21]; record 2): 50.2%
C=C1[C@@H]([C@@]2(C)[C@@H](OC(C)=O)CC(=O)O[C@](C)(COC(C)=O)[C@@H]2C(=O)OC)[C@@H](OC=O)[C@H](OC(=O)[C@H](O)[C@H](C)CC)[C@@]2(C)[C@H](c3ccoc3)CC(=O)[C@]12O [PRIEURIANIN]	inactive	60%	57.7%	21.6%	22.1%	3.79	3.74	0.82	0.83	19.8%	20%	1.63	2.04	0.32	0.41	92.2 ppm	Active	inactive	18.8 ppm	169 µg/mL (≈ 226 µM)	DI50 [17]: 91.4 ppm
C=C1[C@@H]([C@@]2(C)[C@@H](OC(C)=O)CC(=O)O[C@](C)(COC(C)=O)[C@@H]2CC(=O)OC)[C@@H](OC=O)[C@H](OC(=O)[C@H](O)[C@H](C)CC)[C@]2(C)[C@@H](c3ccoc3)C[C@H]3O[C@]132	inactive	60%	69.1%	25.9%	25.2%	3.36	3.48	0.87	0.88	26.4%	26.2%	1.06	1.38	0.28	0.36	55.7 ppm	Active	inactive	3.2 ppm	30.6 µg/mL (≈ 41 µM)	Activity [21]: Dose-dependent effect; Activity ([21]; record 2): 50.2%
C/C=C(\C)C(=O)O[C@H]1C[C@@H](OC(C)=O)[C@@]2(C(=O)OC)CO[C@H]3[C@@H](O)[C@@](C)([C@]45O[C@@]4(C)[C@@H]4C[C@H]5O[C@@H]5OC=C[C@@]54O)[C@H]4[C@]1(CO[C@]4(O)C(=O)OC)[C@@H]32 [AZADIRACHTIN A]	–	≤ 75%	≤ 76%	–	–	–	–	–	–	–	–	–	–	–	–	0.4 ppm	–	–	0.26 ppm	1.46 µg/mL (≈ 2.03 µM)	–
